ChEMBL document CHEMBL4043273, “Phenotypic Optimization of Urea-Thiophene Carboxamides To Yield Potent, Well Tolerated, and Orally Active Protective Agents against Aminoglycoside-Induced Hearing Loss” (J Med Chem, 2018)
≈ marks a conversion by molar mass, not a printed value. Calls of active or inactive are those of the source.

How the values were obtained:
[1] = biological target: Voltage-gated inwardly rectifying potassium channel KCNH2 (Homo sapiens, UniProt Q12809)
HepG2 = experiment: Cytotoxicity against human HepG2 cells assessed as decrease in cell growth after 72 hrs by celltiter glo assay; format: cell-based; details: HepG2, 72 h
Danio rerio [2] = organism: Danio rerio; experiment: Protection against neomycin-induced hair cell death in AB zebra fish larvae assessed as increase in hair cell survival preincubated for 1 hr followed by neomycin challenge for 1 hr by DASPEI staining-based epifluorescence dissecting microscopic method; format: functional
Rattus norvegicus [3] = experiment: Acute toxicity in rat at 50 mg/kg, iv; format: organism-based; details: in vivo
[4] = (§1) Elimination half life in rat by LC-MS method; format: ADME; details: in vivo, read-out: beta t1/2 (converted)
[5] = Drug metabolism assessed as air oxidation; format: physicochemical
[6] = (§2) Oral bioavailability in rat at 25 mg/kg; format: ADME, organism-based; details: in vivo
[7] = Ratio of IC50 for human ERG expressed in HEK293 cells to HC50 for protection against neomycin-induced hair cell death in AB zebra fish larvae
[8] = (§3) Protein binding in human plasma; format: ADME, cell-free; details: read-out: PPB
[9] = Aqueous solubility of compound at pH 7.4; format: physicochemical
[10] = (§4) Protein binding in rat plasma; format: ADME, cell-free; details: read-out: PPB
Cytochrome P450 2C9 = Cytochrome P450 2C9 (Homo sapiens, UniProt P11712); experiment: Inhibition of CYP2C9 (unknown origin); format: ADME
Cytochrome P450 2C19 = Cytochrome P450 2C19 (Homo sapiens, UniProt P33261); experiment: Inhibition of CYP2C19 (unknown origin); format: ADME
Cytochrome P450 3A4 = Cytochrome P450 3A4 (Homo sapiens, UniProt P08684); experiment: Inhibition of CYP3A4 (unknown origin); format: ADME
Rattus norvegicus [11] = organism: Rattus norvegicus; experiment: as §1; format: ADME; details: in vivo
Rattus norvegicus [12] = experiment: as §2; format: ADME, organism-based; details: in vivo
Plasma [13] = experiment: as §3; format: ADME, cell-free
Plasma [14] = experiment: as §4; format: ADME, cell-free
Cytochrome P450 2D6 = Cytochrome P450 2D6 (Homo sapiens, UniProt P10635); experiment: Inhibition of CYP2D6 (unknown origin); format: ADME
Pseudomonas aeruginosa [15] = experiment: Effect on tobramycin MIC for aminoglycoside-resistant Pseudomonas aeruginosa 6322; format: functional
Pseudomonas aeruginosa [16] = experiment: Effect on amikacin MIC for aminoglycoside-resistant Pseudomonas aeruginosa 6322; format: functional
Pseudomonas aeruginosa [17] = experiment: Effect on neomycin MIC for aminoglycoside-resistant Pseudomonas aeruginosa 6322; format: functional
Pseudomonas aeruginosa [18] = experiment: Effect on tobramycin MIC for Pseudomonas aeruginosa 6325; format: functional
Pseudomonas aeruginosa [19] = experiment: Effect on kanamycin MIC for Pseudomonas aeruginosa 6160; format: functional
[20] = test system: Mycobacterium tuberculosis; experiment: Effect on kanamycin-induced antibacterial activity against Mycobacterium tuberculosis in mouse pulmonary tuberculosis model; format: functional
Pseudomonas aeruginosa [21] = experiment: Effect on kanamycin MIC for Pseudomonas aeruginosa 103 ATCC 27853; format: functional
Rattus norvegicus [22] = experiment: Protection against amikacin-induced hair cell death in Fischer 344 rat corti at 5 mg/kg/day administered via oral gavage for 12 days followed by recovery without treatment for additional 14 days by immunohistochemical method; format: functional, organism-based
Method in brief: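 Rats given amikacin 320 mg/kg/day s.c. plus compound 5 mg/kg p.o. daily for 12 days; saline s.c. controls. Cochleae fixed in 4% paraformaldehyde and dissected. Organ of Corti immunostained for myosin 7A (hair cells), Sox2 (supporting-cell nuclei) and neurofilament (neuronal processes). Basal turn imaged by confocal microscopy.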

Escherichia coli [23] = experiment: Effect on neomycin MIC for Escherichia coli ATCC 25922; format: functional
[24] = test system: Mycobacterium tuberculosis; experiment: Effect on moxifloxacin-induced antibacterial activity against Mycobacterium tuberculosis in mouse pulmonary tuberculosis model; format: functional
Pseudomonas aeruginosa [25] = experiment: Effect on amikacin MIC for Pseudomonas aeruginosa 103 ATCC 27853; format: functional
Pseudomonas aeruginosa [26] = experiment: Effect on neomycin MIC for Pseudomonas aeruginosa 6160; format: functional
Pseudomonas aeruginosa [27] = experiment: Effect on tobramycin MIC for Pseudomonas aeruginosa 6471; format: functional
Pseudomonas aeruginosa [28] = experiment: Effect on neomycin MIC for Pseudomonas aeruginosa 6325; format: functional
[29] = test system: Mycobacterium tuberculosis; experiment: Effect on amikacin MIC for Mycobacterium tuberculosis H37Rv at 1 to 10 uM; format: functional
Escherichia coli [30] = experiment: Effect on neomycin MBC for Escherichia coli ATCC 25922; format: functional
[31] = test system: Mycobacterium tuberculosis; experiment: Effect on amikacin-induced antibacterial activity against Mycobacterium tuberculosis in mouse pulmonary tuberculosis model; format: functional
Rattus norvegicus [32] = experiment: Protection against amikacin-induced hearing loss at 2 to 32 kHz in Fischer 344 rat at 5 mg/kg/day administered via oral gavage for 12 days followed by recovery without treatment for additional 14 days by auditory brain stem response assay; format: functional, organism-based
Method in brief: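 Male Fischer 344 rats had ABR thresholds measured 1–2 weeks before treatment and 2 weeks after it, under isoflurane, on a heating pad near 37°C, in a sound-attenuating chamber. Amikacin 320 mg/kg/day s.c. for 12 days, with compound 5 mg/kg/day by oral gavage in PEG300:DMA:EtOH:H2O. Groups: amikacin alone or amikacin plus compound.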

Pseudomonas aeruginosa [33] = experiment: Effect on amikacin MIC for Pseudomonas aeruginosa 6325; format: functional
Pseudomonas aeruginosa [34] = experiment: Effect on kanamycin MIC for Pseudomonas aeruginosa 6325; format: functional
Pseudomonas aeruginosa [35] = experiment: Effect on tobramycin MIC for Pseudomonas aeruginosa 6160; format: functional
Pseudomonas aeruginosa [36] = experiment: Effect on neomycin MIC for Pseudomonas aeruginosa 103 ATCC 27853; format: functional
Pseudomonas aeruginosa [37] = experiment: Effect on kanamycin MIC for Pseudomonas aeruginosa 6471; format: functional
Pseudomonas aeruginosa [38] = experiment: Effect on tobramycin MIC for Pseudomonas aeruginosa 103 ATCC 27853; format: functional
Pseudomonas aeruginosa [39] = experiment: Effect on kanamycin MIC for aminoglycoside-resistant Pseudomonas aeruginosa 6322; format: functional
Pseudomonas aeruginosa [40] = experiment: Effect on amikacin MIC for Pseudomonas aeruginosa 6160; format: functional
Pseudomonas aeruginosa [41] = experiment: Effect on amikacin MIC for Pseudomonas aeruginosa 6471; format: functional
Pseudomonas aeruginosa [42] = experiment: Effect on neomycin MIC for Pseudomonas aeruginosa 6471; format: functional
[43] = Protein binding in plasma; details: read-out: PPB (converted)
Rattus norvegicus [44] = experiment: Change in hearing threshold in Fischer 344 rat at 5 to 25 mg/kg/day administered via oral gavage for 12 days; format: ADME, organism-based; details: in vivo, 288 h
Method in brief: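 Fischer 344 rats given compound alone by oral gavage at 5 or 25 mg/kg/day for 12 days (n=3 per dose), vehicle PEG300:DMA:EtOH:H2O. ABR thresholds measured before dosing and after a 2-week recovery, under isoflurane anaesthesia in a sound-attenuating chamber.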

Danio rerio [45] = organism: Danio rerio; experiment: Protection against neomycin-induced hair cell death in AB zebra fish larvae assessed as increase in hair cell survival at 2.8 uM preincubated for 1 hr followed by neomycin challenge for 1 hr by DASPEI staining-based epifluorescence dissecting microscopic method relative to control; format: functional
Method in brief: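 AB larvae raised at 28.5°C in embryo medium and tested at 5-7 dpf, ten fish per basket. Pretreatment with compound for 1 h at 1.56–25 µM (halved further if the lowest dose protected), then compound plus 200 µM neomycin for 1 h. After rinsing, 0.05% DASPEI stain for 15 min and MS222 anaesthesia. Ten neuromasts per fish scored 0–2 under epifluorescence, normalised to untreated fish as % survival; HC50 linearly interpolated.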

[46] = Permeability across MDCK cells expressing MDR1; format: ADME, cell-based, Canis lupus familiaris; details: dog, read-out: permeability
[47] = Metabolic stability in microsomes (unknown origin); format: ADME, Microsome
Rattus norvegicus [48] = experiment: Protection against kanamycin-induced hearing loss at 8 to 32 kHz in Sprague-Dawley rat at 25 mg/kg/day, ip treated for 14 days followed by recovery without treatment for additional 14 days by auditory brain stem response assay; format: functional, organism-based
[49] = aqueous medium, read-out: solubility

Voltage-gated inwardly rectifying potassium channel KCNH2, sequence (Q12809 whole entry): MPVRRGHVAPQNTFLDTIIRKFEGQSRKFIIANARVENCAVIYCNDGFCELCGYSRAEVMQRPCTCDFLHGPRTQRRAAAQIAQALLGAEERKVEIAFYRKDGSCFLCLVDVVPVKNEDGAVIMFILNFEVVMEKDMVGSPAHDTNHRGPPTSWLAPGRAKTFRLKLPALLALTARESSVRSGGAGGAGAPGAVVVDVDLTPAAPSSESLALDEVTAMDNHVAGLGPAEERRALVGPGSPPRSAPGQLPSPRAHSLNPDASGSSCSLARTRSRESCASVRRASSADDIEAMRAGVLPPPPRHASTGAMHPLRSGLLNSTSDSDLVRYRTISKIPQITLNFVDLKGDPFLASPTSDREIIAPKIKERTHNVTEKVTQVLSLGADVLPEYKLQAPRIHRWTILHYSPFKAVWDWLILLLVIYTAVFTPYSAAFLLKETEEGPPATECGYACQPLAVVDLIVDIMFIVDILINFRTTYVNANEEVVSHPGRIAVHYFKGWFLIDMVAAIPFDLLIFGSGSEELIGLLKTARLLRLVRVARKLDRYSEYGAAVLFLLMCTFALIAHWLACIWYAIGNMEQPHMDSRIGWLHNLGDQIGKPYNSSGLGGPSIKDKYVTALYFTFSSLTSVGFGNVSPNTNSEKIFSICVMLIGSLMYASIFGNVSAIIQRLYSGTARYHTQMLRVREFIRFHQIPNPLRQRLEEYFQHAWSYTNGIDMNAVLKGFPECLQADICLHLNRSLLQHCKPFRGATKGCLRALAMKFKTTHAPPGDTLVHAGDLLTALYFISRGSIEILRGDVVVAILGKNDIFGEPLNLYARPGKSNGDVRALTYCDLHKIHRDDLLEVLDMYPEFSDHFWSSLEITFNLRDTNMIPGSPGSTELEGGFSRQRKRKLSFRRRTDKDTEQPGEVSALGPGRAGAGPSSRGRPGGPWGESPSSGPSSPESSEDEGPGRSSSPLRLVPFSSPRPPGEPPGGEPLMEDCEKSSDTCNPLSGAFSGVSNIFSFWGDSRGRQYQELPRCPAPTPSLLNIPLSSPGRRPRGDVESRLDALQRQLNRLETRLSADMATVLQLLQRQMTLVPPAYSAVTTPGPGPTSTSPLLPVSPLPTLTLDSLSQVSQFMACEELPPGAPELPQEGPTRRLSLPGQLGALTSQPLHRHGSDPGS
Cytochrome P450 3A4, sequence (P08684 whole entry): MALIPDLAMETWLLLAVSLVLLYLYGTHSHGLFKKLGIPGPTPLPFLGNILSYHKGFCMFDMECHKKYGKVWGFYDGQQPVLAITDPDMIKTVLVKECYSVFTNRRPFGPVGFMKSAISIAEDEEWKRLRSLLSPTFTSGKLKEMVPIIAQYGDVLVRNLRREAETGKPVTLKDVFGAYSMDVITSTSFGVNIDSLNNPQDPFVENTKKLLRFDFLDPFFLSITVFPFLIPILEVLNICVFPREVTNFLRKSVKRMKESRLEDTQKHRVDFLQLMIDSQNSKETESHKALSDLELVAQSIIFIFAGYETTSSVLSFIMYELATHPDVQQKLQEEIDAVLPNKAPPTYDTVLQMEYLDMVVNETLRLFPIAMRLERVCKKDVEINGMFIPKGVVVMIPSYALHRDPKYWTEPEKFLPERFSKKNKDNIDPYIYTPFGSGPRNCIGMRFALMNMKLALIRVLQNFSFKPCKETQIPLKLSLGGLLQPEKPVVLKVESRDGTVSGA
Cytochrome P450 2D6, sequence (P10635 whole entry): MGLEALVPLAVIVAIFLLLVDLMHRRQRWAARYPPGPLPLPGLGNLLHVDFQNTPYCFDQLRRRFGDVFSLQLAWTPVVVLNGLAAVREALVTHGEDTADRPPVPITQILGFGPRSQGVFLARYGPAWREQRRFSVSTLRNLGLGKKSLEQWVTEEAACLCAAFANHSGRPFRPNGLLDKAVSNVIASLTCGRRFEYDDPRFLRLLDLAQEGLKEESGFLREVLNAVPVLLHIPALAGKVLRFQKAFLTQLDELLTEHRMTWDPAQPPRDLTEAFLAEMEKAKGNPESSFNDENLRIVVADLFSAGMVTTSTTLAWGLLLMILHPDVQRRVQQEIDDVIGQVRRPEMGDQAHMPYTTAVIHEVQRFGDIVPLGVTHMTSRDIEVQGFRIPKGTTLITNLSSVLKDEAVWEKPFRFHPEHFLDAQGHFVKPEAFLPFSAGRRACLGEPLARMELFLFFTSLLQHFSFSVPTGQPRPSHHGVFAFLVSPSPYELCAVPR
Cytochrome P450 2C9, sequence (P11712 whole entry): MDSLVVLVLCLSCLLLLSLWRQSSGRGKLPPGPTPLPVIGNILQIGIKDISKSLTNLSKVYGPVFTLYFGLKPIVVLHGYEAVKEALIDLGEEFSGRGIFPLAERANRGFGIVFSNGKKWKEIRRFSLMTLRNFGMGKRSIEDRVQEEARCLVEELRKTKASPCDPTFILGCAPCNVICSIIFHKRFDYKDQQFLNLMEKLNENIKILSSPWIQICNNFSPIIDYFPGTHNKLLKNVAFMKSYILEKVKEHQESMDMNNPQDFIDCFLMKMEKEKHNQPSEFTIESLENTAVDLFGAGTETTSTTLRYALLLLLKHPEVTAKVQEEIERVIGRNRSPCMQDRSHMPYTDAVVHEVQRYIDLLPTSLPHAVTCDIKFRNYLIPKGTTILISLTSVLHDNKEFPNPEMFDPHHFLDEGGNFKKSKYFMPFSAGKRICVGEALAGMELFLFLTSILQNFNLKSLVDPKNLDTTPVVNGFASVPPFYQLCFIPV
Cytochrome P450 2C19, sequence (P33261 whole entry): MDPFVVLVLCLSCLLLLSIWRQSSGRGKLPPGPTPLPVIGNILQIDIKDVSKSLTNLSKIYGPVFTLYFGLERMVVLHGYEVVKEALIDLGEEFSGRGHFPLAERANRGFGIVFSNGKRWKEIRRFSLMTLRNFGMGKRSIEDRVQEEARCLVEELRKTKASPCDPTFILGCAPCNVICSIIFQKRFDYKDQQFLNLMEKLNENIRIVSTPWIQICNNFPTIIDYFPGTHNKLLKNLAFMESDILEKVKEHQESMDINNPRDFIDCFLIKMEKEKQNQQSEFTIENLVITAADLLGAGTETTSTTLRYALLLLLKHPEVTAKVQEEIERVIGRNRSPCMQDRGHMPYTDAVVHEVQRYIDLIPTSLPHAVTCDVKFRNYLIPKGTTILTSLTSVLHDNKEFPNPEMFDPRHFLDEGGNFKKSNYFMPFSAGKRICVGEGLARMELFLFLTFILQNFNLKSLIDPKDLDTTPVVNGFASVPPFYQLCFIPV

NC(=O)c1c(NC(=O)Nc2ccc(Cl)cc2)sc2c1CCN(CCCNC(=O)CCc1c[nH]c3ccccc13)C2
IC50 [1]: 20.1 µM | IC50 (HepG2): 17 µM | EC50 (Danio rerio [2]): 0.1 µM | Activity (Rattus norvegicus [3]): Non-Toxic | half-life [4]: 7.1 h | Drug metabolism [5]: Metabolite_Detected | bioavailability [6]: > 1% | Ratio [7]: 201 | fraction unbound [8]: 0.001 | solubility [9, 49]: 86 µM (≈ 49.8 µg/mL) | fraction unbound [10]: 0.001

CC1(C)Cc2c(sc(NC(=O)Nc3ccc(Cl)cc3)c2C(N)=O)C(C)(C)N1.Cl
IC50 [1]: > 30 µM | inhibition (INH) (Cytochrome P450 2C9; human): Not Active | IC50 (HepG2): > 300 µM | inhibition (INH) (Cytochrome P450 2C19; human): Not Active | EC50 (Danio rerio [2]): 1.24 µM | inhibition (INH) (Cytochrome P450 3A4; human): Not Active | Activity (Rattus norvegicus [3]): Non-Toxic | beta t1/2 (Rattus norvegicus [11]): 6.2 h | Drug metabolism [5]: Metabolite_Notdetected | F (Rattus norvegicus [12]): 21% | Ratio [7]: >24 | PPB (Plasma [13]): 96.5% | solubility ([9]; buffer): 13 µM | PPB (Plasma [14]): 95.8% | inhibition (INH) (Cytochrome P450 2D6; human): Not Active

CCN1CCc2c(sc(NC(=O)Nc3ccc(Cl)cc3)c2C(N)=O)C1.Cl
IC50 [1]: 3.26 µM | IC50 (HepG2): > 300 µM | EC50 (Danio rerio [2]): 3.12 µM | Activity (Rattus norvegicus [3]): Non-Toxic | beta t1/2 (Rattus norvegicus [11]): 2.1 h | Drug metabolism [5]: Metabolite_Detected | F (Rattus norvegicus [12]): 46% | PPB (Plasma [13]): 95.9% | PPB (Plasma [14]): 94.1%

CN1[C@@H]2CC[C@H]1c1c(sc(NC(=O)Nc3ccc(Cl)cc3)c1C(N)=O)C2
Activity (Pseudomonas aeruginosa [15]): inactive | Activity (Pseudomonas aeruginosa [16]): inactive | Activity (Pseudomonas aeruginosa [17]): inactive | Activity (Pseudomonas aeruginosa [18]): inactive | Activity (Pseudomonas aeruginosa [19]): inactive | Activity [20]: inactive | Activity (Pseudomonas aeruginosa [21]): inactive | Activity (Rattus norvegicus [22]): Active | Activity (Escherichia coli [23]): inactive | Activity [24]: inactive | Activity (Pseudomonas aeruginosa [25]): inactive | Activity (Pseudomonas aeruginosa [26]): inactive | Activity (Pseudomonas aeruginosa [27]): inactive | Activity (Pseudomonas aeruginosa [28]): inactive | Activity [29]: inactive | Activity (Escherichia coli [30]): inactive | Activity [31]: inactive | Activity (Rattus norvegicus [32]): Active | Activity (Pseudomonas aeruginosa [33]): inactive | Activity (Pseudomonas aeruginosa [34]): inactive | Activity (Pseudomonas aeruginosa [35]): inactive | Activity (Pseudomonas aeruginosa [36]): inactive | Activity (Pseudomonas aeruginosa [37]): inactive | Activity (Pseudomonas aeruginosa [38]): inactive | Activity (Pseudomonas aeruginosa [39]): inactive | Activity (Pseudomonas aeruginosa [40]): inactive | Activity (Pseudomonas aeruginosa [41]): inactive | Activity (Pseudomonas aeruginosa [42]): inactive

CN1[C@@H]2CC[C@H]1c1c(sc(NC(=O)Nc3ccc(Cl)cc3)c1C(N)=O)C2.Cl
IC50 (Cytochrome P450 2C9): 60 µM | fraction unbound [43]: 0.1 | IC50 (HepG2): > 300 µM | IC50 (Cytochrome P450 2C19): 58 µM | EC50 (Danio rerio [2]): 0.12 µM | IC50 (Cytochrome P450 3A4): 46 µM | Activity (Rattus norvegicus [44]): Non-Toxic | Activity (Rattus norvegicus [3]): Non-Toxic | half-life [4]: 7.8 h | %max (Danio rerio [45]): 98% | Drug metabolism [5]: Metabolite_Notdetected | Papp [46]: 5.2 ×10⁻⁶ cm/s | bioavailability [6]: > 50% | Ratio [7]: 47 | fraction unbound [8]: 0.093 to 0.11 | solubility [9, 49]: 86 µM | fraction unbound [10]: 0.099 to 0.14 | IC50 (Cytochrome P450 2D6): > 100 µM | Stability [47]: Stable

CCN1CCc2c(sc(NC(=O)Nc3ccc(Cl)cc3)c2C(N)=O)C1
Activity (Escherichia coli [23]): inactive | Activity (Escherichia coli [30]): inactive | Activity (Rattus norvegicus [48]): Active
